Experimental findings from ChEMBL document CHEMBL4513216, “Probing the Open Global Health Chemical Diversity Library for Multistage-Active Starting Points for Next-Generation Antimalarials” (ACS Infect Dis, 2020) are described below.

Molecules are shown by their SMILES.

The series in a line: Toxicity liver stage against HepG2, at 10uM. It is filed as cell-based. On the set-up: test concentration 10 uM, cell line HepG2-A16-CD81EGFP. Conditions: human, HepG2-A16-CD81EGFP cells; read-out: INHIBITION
The method, boiled down: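 Uninfected HepG2-A16-CD81EGFP cells, 3 × 10^3 per well, 1536-well, plated on prespotted compound at 10 μM final, parasite-free screening media added to match infected plates; puromycin 10 μM positive, DMSO 0.5% negative; run in parallel with 48 h PbLuc assay at 37 °C, 5% CO2; viability by CellTiter-Glo luminescence, normalized to controls.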
Take `CC(C)Oc1cccc(C(=O)C2CCCN(C(=O)c3ccoc3)C2)c1` (stereo unspecified): the cytotoxicity at 10 µM amounted to 1.43%.
In the case of `C=C(C)CSc1nnc(CCNC(=O)OC(C)(C)C)o1` it was 8.94%; in that of `CCCC(=O)N(CCN1CCOCC1)c1nc2c(OC)ccc(C)c2s1`, -5.02%; in that of `Cn1c(=O)c2cc(C(=O)NCCc3ccccc3)ccc2n(C)c1=O`, -13.8%.
To `CCN(CC)C(=O)CC[C@@H]1CNC(=O)[C@@H]2C[C@H](NC(=O)C3CC3)CN12` belongs 5.76%.
To `COCCn1ccc2cc(C(=O)N3CCN(S(C)(=O)=O)CC3)ccc21` belongs -6.63%; to `Cc1ccc(S(=O)(=O)NCC2(O)CCOc3ccccc32)s1` (stereo unspecified), 5.33%.
In the case of `N#Cc1ccc(OC2CCN(C(=O)c3ccc(Br)o3)CC2)nc1`, the cytotoxicity at 10 µM stood at 11.2%.
As for `COCCc1noc(C2CCN(C(=O)Nc3cccs3)CC2)n1`, the cytotoxicity at 10 µM was -10.6%.
To `CN(C)c1ccc2c(c1)CN(C(=O)c1ccco1)C2c1cnco1` (stereo unspecified) belongs 31.9%.
For the molecule `Cc1noc(C2CCC3(CCN(C(=O)c4ccn(C)n4)CC3)O2)n1` (stereo unspecified), the cytotoxicity at 10 µM was found to be 7.57%.
With `Cn1cc(CN2CCC(F)(F)C3(CCN(c4cccc(F)c4)C3)C2)cn1` (stereo unspecified), the cytotoxicity at 10 µM amounted to 45.9%.
In the case of `O=C(NCc1ccco1)[C@@H]1C[C@H]2OCC[C@H]2N(c2ncc(F)cn2)C1`, the cytotoxicity at 10 µM was -0.113%.
In the case of `CC(C)C(NC(=O)Cn1nc2c(cc1=O)CCCC2)C(=O)O` (stereo unspecified) it was 7.63%.
As to `Cc1cccc(Cn2cc(Br)c(NS(C)(=O)=O)n2)c1`, the cytotoxicity at 10 µM is -0.08%.
In the case of `O=C1N[C@H]2OCCC[C@H]2[C@H](c2ccccc2C(=O)O)N1`, the cytotoxicity at 10 µM was found to be 2.62%.
To `Cn1ccnc1CNC(=O)CCc1cccc(F)c1` belongs 0.293%; to `COCCC(=O)N1CCC2(CC1)CN(S(C)(=O)=O)Cc1ccccc1O2`, 3.73%; to `c1cnc(Nc2cncc(C3CCCN(c4ncccn4)C3)n2)nc1` (stereo unspecified), -2.44%.
Consider `Cc1cnn(CCNCC(=O)N2CCN(c3ccccn3)CC2)c1`, for which the cytotoxicity at 10 µM stood at 1.22%.
Take `CNC(=O)CCN(C)CC1(c2ccc(Br)cc2)CC1`: the cytotoxicity at 10 µM is -12.5%.
In the case of `NC(=O)CSCCC(=O)NCC1CC1` it was 6.2%; in that of `Cc1cnn(Cc2ccc(NC(=O)N3CCCCC3CO)cc2)c1` (stereo unspecified), 56.1%.
As for `CNS(=O)(=O)c1ccc(CNC(=O)Nc2ccccn2)s1`, the cytotoxicity at 10 µM is -9.11%.
For `Cc1c(CS(C)(=O)=O)cccc1NCC1CCCCC1`, the cytotoxicity at 10 µM is -8.98%.
In the case of `CCNC(=O)CCC(=O)NC(C)Cc1ccccc1Br` (stereo unspecified) it was -4.99%; in that of `Cc1cc(C)c(CNC(=O)N2CCC(N3CCCCC3)CC2)c(=O)[nH]1`, 7.53%.
To `Cc1cc(C(=O)N2CC(=O)Nc3cnccc32)c(Cl)cc1F` belongs 3.07%; to `Cc1ccc(C)c(S(=O)(=O)NCCC(=O)NCc2ccoc2)c1`, -11.5%; to `Cc1nc(C2(NCC(=O)NC(=O)NCC(F)(F)F)CCCCC2)no1`, 18.4%.
Regarding `Cc1nc(NC(=O)c2nn(-c3ccc(F)cc3C)cc2O)n[nH]1`, the cytotoxicity at 10 µM is -7.3%.
Consider `N#Cc1nccnc1NCCC1CCN(CC(F)(F)F)CC1`, for which the cytotoxicity at 10 µM came to 1.6%.
In the case of `CC(C)OCCS(=O)(=O)c1ccccc1C#N` it was 8.24%; in that of `O=C(c1ccc2[nH]cnc2c1)N1CCCC1Cn1cccn1` (stereo unspecified), -10%.
On to `Cc1ccc(C(F)(F)F)cc1NCC(=O)Nc1c(C)nn(C)c1C`, for which the cytotoxicity at 10 µM is -1.86%.
To `Cn1cc(CC(CNC(=O)Nc2cccc(Cl)c2)C(N)=O)cn1` (stereo unspecified) belongs -15.5%; to `Cc1cccc2c1OCCCC2NCc1nccn1Cc1ccccc1` (stereo unspecified), 1.38%; to `CN(C)c1ccc(CNCc2ccc(N3CCOCC3)cc2)cn1`, 7.17%.
In the case of `Cn1nnnc1SCCC(=O)NCC1Cc2ccccc2O1` (stereo unspecified) it was 9.35%.
To `Cc1ccc(CCCC(=O)N2CCC(CS(N)(=O)=O)CC2)s1` belongs 15.6%.
`COc1cccc(COCC(=O)NC(C)c2nnc3n2CCC3)c1` (stereo unspecified): the cytotoxicity at 10 µM was -3.36%.
In the case of `Cn1ncnc1NCc1ccc(Cl)cc1` it was -4.43%; in that of `CC(CC(=O)Nc1ccc(C(=O)N(C)C)c(Cl)c1)n1cccc1` (stereo unspecified), 7.07%.
To `CCCNC(=O)c1nc2c(o1)CN(C(C)=O)C2` belongs -70.6%; to `COc1ccc(N2CCN(Cc3nc(CSC)no3)C(C)C2=O)cc1` (stereo unspecified), 3.28%.
In the case of `CNC(=O)CCN1CCC(c2nnc(Cn3cccn3)n2C2CC2)CC1` it was 1.53%.
In the case of `COCC(C)N1CCc2onc(-c3ccc(C(F)(F)F)cc3)c2C1` (stereo unspecified), the cytotoxicity at 10 µM was -6.45%.
Regarding `COCc1ccc(C(=O)N2CCN(CC=C(C)C)[C@@H]3CS(=O)(=O)C[C@@H]32)o1`, the cytotoxicity at 10 µM amounted to 17.2%.
For `O=C(NC1CCCN(CCc2ccccc2)C1)c1cnccn1` (stereo unspecified), the cytotoxicity at 10 µM is 7.95%.
In the case of `O=C(c1cc2c(s1)CCCCC2)N1CCC(c2ncc[nH]2)CC1` it was 15.7%.
On to `CCOC(=O)N[C@H]1C[C@@H](C(=O)NCc2cccc(Cl)c2)N(C)C1`, for which the cytotoxicity at 10 µM is -3.89%.
On to `C[C@@H]1CN(C(=O)c2ccc(=O)[nH]c2)CC[C@@]1(O)C1CCOCC1`, for which the cytotoxicity at 10 µM is -1.59%.
In the case of `CC[C@H]1CN(C(=O)c2cccc(-n3cnnc3)n2)CC[C@@]1(C)O` it was 3.66%; in that of `CCN(Cc1nccn1C)C(=O)c1ccc(NCCc2c[nH]cn2)nc1`, -2.5%.
As for `c1ccc(C2CCCN2C2CCSCC2)nc1` (stereo unspecified), the cytotoxicity at 10 µM is 9.03%.
To `COc1cccc(OCCNS(C)(=O)=O)c1` belongs 13%.
Turning to `O=C(CCC(F)(F)F)N1CCCC(c2ncc[nH]2)C1` (stereo unspecified), the cytotoxicity at 10 µM stood at 2.14%.
Regarding `O=C(Nc1cccc(CNCc2ccccn2)c1)C1CCCC1`, the cytotoxicity at 10 µM is -7.63%.
In the case of `Cc1n[nH]c(C)c1C1COCCN1C(=O)c1ccc(Cl)o1` (stereo unspecified), the cytotoxicity at 10 µM was -1.01%.
On to `c1ncn(CC2CCCN(Cc3nnc(C4CC4)o3)C2)n1` (stereo unspecified), for which the cytotoxicity at 10 µM is -14.5%.
As to `CCC1c2ccsc2CCN1C(=O)NCc1ccc(C)nc1` (stereo unspecified), the cytotoxicity at 10 µM was -3.75%.
As for `Cc1cnn(C2CCCN(C(=O)Cc3ccc(-n4cccn4)cc3)C2)c1` (stereo unspecified), the cytotoxicity at 10 µM was 2.55%.
In the case of `COc1ccc(OC)c(NC(=O)NCC(O)c2ccc(F)c(F)c2)c1` (stereo unspecified) it was 0.746%; in that of `CC(C)n1c(=O)c2ccccc2n(CCN(C)C)c1=O`, 0.616%; in that of `Cc1nnc(N2CC[C@H]3C[C@@H](C(=O)N4CCCC4)O[C@H]3C2)s1`, -70.6%.
To `CN(C)C(=O)CO[C@H]1CN(Cc2ccsc2)[C@@H]2COC[C@H]12` belongs 8.44%; to `COCc1ncn2c1CN(S(=O)(=O)Cc1ccc(C)cc1)CC2`, 0.854%.
To `COCCN1CCO[C@@H]2CN(Cc3ccc(C)o3)C[C@@H]2C1` belongs -7.24%; to `O=C(c1cccnc1)N1C[C@@H](c2ccccc2)[C@@]2(CCNC2=O)C1`, -6.23%; to `Cn1cnc2c1C(COCC1CCOCC1)CN(C1CCOCC1)C2` (stereo unspecified), -4.22%.
`CCC=C(C)C(=O)NCc1ccc(OC)nc1`: the cytotoxicity at 10 µM is -4.13%.
